Test results from ChEMBL document CHEMBL4351000, “Inhibitory selectivity among class I HDACs has a major impact on inflammatory gene expression in macrophages” (Eur J Med Chem, 2019).
Activity calls are given as the source filed them. The rule behind the calls is not given here.

What was measured:
Histone deacetylase 1 = Histone deacetylase 1 (Homo sapiens, UniProt Q13547); experiment: Inhibition of human recombinant C-terminal His/FLAG-tagged HDAC1 using Boc-Lys-(epsilon-Ac)-AMC as fluorogenic substrate incubated for 90 mins by fluorescence based assay
[1] = target: Histone deacetylase 3/Nuclear receptor corepressor 2 (HDAC3/NCoR2) (Homo sapiens, UniProt O15379); experiment: Inhibition of human recombinant C-terminal His-tagged HDAC3/NCOR2 using Boc-Lys-(epsilon-Ac)-AMC as fluorogenic substrate incubated for 90 mins by fluorescence based assay; format: protein-complex assay
Histone deacetylase 2 = Histone deacetylase 2 (Homo sapiens, UniProt Q92769); experiment: Inhibition of human recombinant C-terminal FLAG-tagged HDAC2 using Boc-Lys-(epsilon-Ac)-AMC as fluorogenic substrate incubated for 90 mins by fluorescence based assay
[2] = target: T1, Histone deacetylase 1/2 (Mus musculus) (UniProt O09106+P70288); experiment: Inhibition of HDAC1/2 in LPS/IFNgamma-stimulated mouse RAW264.7 cells assessed as upregulation of TNF-alpha gene expression at pretreated for 16 hrs followed by LPS stimulation and measured after 4 hrs by RT-qPCR analysis; format: cell-based
In short: (§1)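 RAW264.7 cells were treated with inhibitor for 20 h in total, with LPS/IFNγ added for the final 4 h; vehicle was a proportional DMSO dilution. Cells were washed twice with DPBS, total RNA was isolated, and IL10, iNOS, IL6 and TNFα transcripts were quantified by RT-qPCR relative to vehicle. Mean ± SD of 2–3 independent experiments.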

Homo sapiens [3] = species on record: Homo sapiens; experiment: Selectivity ratio of IC50 for human recombinant C-terminal His-tagged HDAC3/NCOR2 to IC50 for human recombinant C-terminal His/FLAG-tagged HDAC1
In short: (§2)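 Fluorogenic assay using human recombinant HDAC1 (FLAG/His), HDAC2 (FLAG) or HDAC3/NcoR2 (His) in pH 8.0 Tris buffer with NaCl, KCl, MgCl₂, 0.01% Triton-X and 1 mg/mL BSA. Enzyme, inhibitor dilutions and Boc-Lys(ε-Ac)-AMC were incubated 90 min at 37 °C. Trypsin/200 μM vorinostat stop solution was added for 30 min, then fluorescence read (ex 370/em 460 nm). IC50s came from curve fits; the ratio is HDAC3 IC50 over HDAC2 or HDAC1 IC50.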

RAW264.7 = experiment: Cytotoxicity against mouse RAW264.7 cells assessed as cell viability at 1 to 5 uM incubated for 24 hrs by MTS assay; format: cell-based; settings: raw264.7, 24 h
In short: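 RAW264.7 macrophages (passage 5–16) were grown in DMEM GlutaMAX with 10% FBS at 37 °C and 5% CO₂, then seeded at 25,000 cells/cm². The next day, medium was replaced with inhibitor-containing medium for 24 h at 37 °C. MTS reagent was added for 2 h at 37 °C in the dark. Absorbance was read at 490 nm and expressed as % of control.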

Homo sapiens [4] = species on record: Homo sapiens; experiment: Selectivity ratio of IC50 for human recombinant C-terminal His-tagged HDAC3/NCOR2 to IC50 for human recombinant C-terminal FLAG-tagged HDAC2; in short: as §2
[5] = target: T1, Histone deacetylase 1/2 (Mus musculus); experiment: Inhibition of HDAC1/2 in LPS/IFNgamma-stimulated mouse RAW264.7 cells assessed as upregulation of IL-6 gene expression at pretreated for 16 hrs followed by LPS stimulation and measured after 4 hrs by RT-qPCR analysis; format: cell-based; in short: as §1
[6] = target: T1, Histone deacetylase 1/2 (Mus musculus); experiment: Inhibition of HDAC1/2 in LPS/IFNgamma-stimulated mouse RAW264.7 cells assessed as upregulation of iNOS gene expression at pretreated for 16 hrs followed by LPS stimulation and measured after 4 hrs by RT-qPCR analysis; format: cell-based; in short: as §1
[7] = target: T1, Histone deacetylase 1/2 (Mus musculus); experiment: Inhibition of HDAC1/2 in LPS/IFNgamma-stimulated mouse RAW264.7 cells assessed as upregulation of IL-10 gene expression at pretreated for 16 hrs followed by LPS stimulation and measured after 4 hrs by RT-qPCR analysis; format: cell-based; in short: as §1
[8] = target: T1, Histone deacetylase 1/2 (Mus musculus); experiment: Inhibition of HDAC1/2 in LPS/IFNgamma-stimulated mouse RAW264.7 cells assessed as upregulation of IL-6 gene expression at 1 to 5 uM pretreated for 16 hrs followed by LPS stimulation and measured after 4 hrs by RT-qPCR analysis; format: cell-based; in short: as §1
[9] = target: T1, Histone deacetylase 1/2 (Mus musculus); experiment: Inhibition of HDAC1/2 in LPS/IFNgamma-stimulated mouse RAW264.7 cells assessed as upregulation of TNF-alpha gene expression at 1 to 5 uM pretreated for 16 hrs followed by LPS stimulation and measured after 4 hrs by RT-qPCR analysis; format: cell-based; in short: as §1
[10] = target: T1, Histone deacetylase 1/2 (Mus musculus); experiment: Inhibition of HDAC1/2 in LPS/IFNgamma-stimulated mouse RAW264.7 cells assessed as upregulation of iNOS gene expression at 1 to 5 uM pretreated for 16 hrs followed by LPS stimulation and measured after 4 hrs by RT-qPCR analysis; format: cell-based; in short: as §1
[11] = target: T1, Histone deacetylase 1/2 (Mus musculus); experiment: Inhibition of HDAC1/2 in LPS/IFNgamma-stimulated mouse RAW264.7 cells assessed as upregulation of IL-10 gene expression at 1 to 5 uM pretreated for 16 hrs followed by LPS stimulation and measured after 4 hrs by RT-qPCR analysis; format: cell-based; in short: as §1
[12] = target: Histone deacetylase 1 (Mus musculus) (UniProt O09106); experiment: Inhibition of HDAC1 in LPS/IFNgamma-stimulated mouse RAW blue cells assessed as upregulation of NFkappaB transcriptional activity by measuring increase in SEAP activity at 1 to 5 uM pretreated for 16 hrs followed by LPS stimulation and measured after 4 hrs by quanti blue reagent-based reporter gene assay
In short: (§3)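 NF-κB SEAP reporter assay in RAW264.7-derived RAW-Blue cells (passage 4–14), seeded at about 550,000 cells/mL. Cells were pre-incubated with inhibitor for 16 h, then stimulated with 10 ng/mL LPS/IFNγ for 4 h. Supernatant was mixed 1:9 into QUANTI-Blue and incubated 3 h at 37 °C; absorbance was read at 650 nm as % of control. Mean ± SD of 3 independent experiments.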

[13] = target: T2, Histone deacetylase 3 (Mus musculus) (UniProt O88895); experiment: Inhibition of HDAC3 in LPS/IFNgamma-stimulated mouse RAW blue cells assessed as NFkappaB transcriptional activity measured as SEAP activity at 1 to 5 uM pretreated for 16 hrs followed by LPS stimulation and measured after 4 hrs by quanti blue reagent-based reporter gene assay; in short: as §3
T2 sequence (whole entry): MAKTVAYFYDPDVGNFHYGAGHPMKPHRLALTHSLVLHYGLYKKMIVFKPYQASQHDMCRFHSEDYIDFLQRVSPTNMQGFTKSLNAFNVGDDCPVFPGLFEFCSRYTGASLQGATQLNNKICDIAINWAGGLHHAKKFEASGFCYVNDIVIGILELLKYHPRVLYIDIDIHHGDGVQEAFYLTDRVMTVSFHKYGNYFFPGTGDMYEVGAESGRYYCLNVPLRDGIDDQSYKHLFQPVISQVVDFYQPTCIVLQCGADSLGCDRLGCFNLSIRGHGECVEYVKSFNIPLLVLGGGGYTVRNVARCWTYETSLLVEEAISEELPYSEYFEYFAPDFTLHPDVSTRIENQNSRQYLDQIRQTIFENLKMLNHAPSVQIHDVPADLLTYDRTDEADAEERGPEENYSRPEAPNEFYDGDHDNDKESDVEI

[14] = target: T2, Histone deacetylase 3 (Mus musculus); experiment: Inhibition of HDAC3 in LPS/IFNgamma-stimulated mouse RAW264.7 cells assessed as iNOS gene expression at 1 uM pretreated for 16 hrs followed by LPS stimulation and measured after 4 hrs by RT-qPCR analysis; format: cell-based; in short: as §1
[15] = target: T2, Histone deacetylase 3 (Mus musculus); experiment: Inhibition of HDAC3 in LPS/IFNgamma-stimulated mouse RAW264.7 cells assessed as IL-6 gene expression at 1 uM pretreated for 16 hrs followed by LPS stimulation and measured after 4 hrs by RT-qPCR analysis; format: cell-based; in short: as §1
[16] = target: T2, Histone deacetylase 3 (Mus musculus); experiment: Inhibition of HDAC3 in LPS/IFNgamma-stimulated mouse RAW264.7 cells assessed as IL-10 gene expression at 1 uM pretreated for 16 hrs followed by LPS stimulation and measured after 4 hrs by RT-qPCR analysis; format: cell-based; in short: as §1
[17] = target: T2, Histone deacetylase 3 (Mus musculus); experiment: Inhibition of HDAC3 in LPS/IFNgamma-stimulated mouse RAW264.7 cells assessed as TNF-alpha gene expression at 1 uM pretreated for 16 hrs followed by LPS stimulation and measured after 4 hrs by RT-qPCR analysis; format: cell-based; in short: as §1

T1 sequence (O09106 whole entry, looked up): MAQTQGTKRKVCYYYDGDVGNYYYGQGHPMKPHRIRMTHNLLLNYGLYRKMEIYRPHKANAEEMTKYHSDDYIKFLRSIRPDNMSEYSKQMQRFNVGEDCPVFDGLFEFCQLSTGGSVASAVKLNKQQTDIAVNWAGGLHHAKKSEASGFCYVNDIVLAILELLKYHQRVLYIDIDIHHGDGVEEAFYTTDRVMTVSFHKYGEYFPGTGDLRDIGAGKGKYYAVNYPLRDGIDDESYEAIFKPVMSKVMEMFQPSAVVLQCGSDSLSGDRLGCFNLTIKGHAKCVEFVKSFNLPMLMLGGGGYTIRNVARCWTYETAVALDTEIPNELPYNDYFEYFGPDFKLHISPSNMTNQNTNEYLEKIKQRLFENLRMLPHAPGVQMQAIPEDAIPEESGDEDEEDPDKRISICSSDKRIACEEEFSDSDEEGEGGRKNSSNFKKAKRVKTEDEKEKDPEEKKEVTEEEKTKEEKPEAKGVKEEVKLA
T1 sequence (P70288 whole entry, looked up): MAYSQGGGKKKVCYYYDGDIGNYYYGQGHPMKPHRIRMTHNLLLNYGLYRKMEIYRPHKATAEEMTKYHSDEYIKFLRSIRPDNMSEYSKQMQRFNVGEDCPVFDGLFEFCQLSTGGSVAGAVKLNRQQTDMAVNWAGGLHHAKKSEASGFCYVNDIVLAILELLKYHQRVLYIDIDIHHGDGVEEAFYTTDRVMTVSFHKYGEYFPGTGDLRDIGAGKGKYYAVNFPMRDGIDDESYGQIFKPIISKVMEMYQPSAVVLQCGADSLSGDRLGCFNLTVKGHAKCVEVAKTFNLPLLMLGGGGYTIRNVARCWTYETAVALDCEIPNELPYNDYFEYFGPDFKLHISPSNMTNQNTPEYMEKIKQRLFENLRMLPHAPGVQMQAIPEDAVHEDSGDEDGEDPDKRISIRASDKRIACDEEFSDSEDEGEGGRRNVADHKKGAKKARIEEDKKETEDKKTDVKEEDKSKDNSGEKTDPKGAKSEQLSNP
Sequence of Histone deacetylase 1 (Q13547 whole entry): as the sequence (O09106 whole entry, looked up) above, with K8R, E399D, D424E counted along it
Sequence of Histone deacetylase 2 (Q92769 whole entry): as the sequence (P70288 whole entry, looked up) above, with A289V, P477T, A480T counted along it
Sequence of Histone deacetylase 3/Nuclear receptor corepressor 2 (HDAC3/NCoR2) (O15379 whole entry): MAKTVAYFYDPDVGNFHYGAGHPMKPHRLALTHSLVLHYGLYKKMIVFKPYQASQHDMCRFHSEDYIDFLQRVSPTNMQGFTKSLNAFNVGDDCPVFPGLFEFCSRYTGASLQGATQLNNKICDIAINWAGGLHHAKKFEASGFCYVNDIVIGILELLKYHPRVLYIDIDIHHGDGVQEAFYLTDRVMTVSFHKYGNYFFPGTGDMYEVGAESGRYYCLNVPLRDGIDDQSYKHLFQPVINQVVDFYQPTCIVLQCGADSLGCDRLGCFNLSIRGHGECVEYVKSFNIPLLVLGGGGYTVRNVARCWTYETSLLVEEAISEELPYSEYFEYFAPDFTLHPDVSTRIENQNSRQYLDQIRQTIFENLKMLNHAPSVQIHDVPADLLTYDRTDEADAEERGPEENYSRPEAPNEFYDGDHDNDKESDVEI
Sequence of Histone deacetylase 3/Nuclear receptor corepressor 2 (HDAC3/NCoR2) (Q9Y618 whole entry, further chain): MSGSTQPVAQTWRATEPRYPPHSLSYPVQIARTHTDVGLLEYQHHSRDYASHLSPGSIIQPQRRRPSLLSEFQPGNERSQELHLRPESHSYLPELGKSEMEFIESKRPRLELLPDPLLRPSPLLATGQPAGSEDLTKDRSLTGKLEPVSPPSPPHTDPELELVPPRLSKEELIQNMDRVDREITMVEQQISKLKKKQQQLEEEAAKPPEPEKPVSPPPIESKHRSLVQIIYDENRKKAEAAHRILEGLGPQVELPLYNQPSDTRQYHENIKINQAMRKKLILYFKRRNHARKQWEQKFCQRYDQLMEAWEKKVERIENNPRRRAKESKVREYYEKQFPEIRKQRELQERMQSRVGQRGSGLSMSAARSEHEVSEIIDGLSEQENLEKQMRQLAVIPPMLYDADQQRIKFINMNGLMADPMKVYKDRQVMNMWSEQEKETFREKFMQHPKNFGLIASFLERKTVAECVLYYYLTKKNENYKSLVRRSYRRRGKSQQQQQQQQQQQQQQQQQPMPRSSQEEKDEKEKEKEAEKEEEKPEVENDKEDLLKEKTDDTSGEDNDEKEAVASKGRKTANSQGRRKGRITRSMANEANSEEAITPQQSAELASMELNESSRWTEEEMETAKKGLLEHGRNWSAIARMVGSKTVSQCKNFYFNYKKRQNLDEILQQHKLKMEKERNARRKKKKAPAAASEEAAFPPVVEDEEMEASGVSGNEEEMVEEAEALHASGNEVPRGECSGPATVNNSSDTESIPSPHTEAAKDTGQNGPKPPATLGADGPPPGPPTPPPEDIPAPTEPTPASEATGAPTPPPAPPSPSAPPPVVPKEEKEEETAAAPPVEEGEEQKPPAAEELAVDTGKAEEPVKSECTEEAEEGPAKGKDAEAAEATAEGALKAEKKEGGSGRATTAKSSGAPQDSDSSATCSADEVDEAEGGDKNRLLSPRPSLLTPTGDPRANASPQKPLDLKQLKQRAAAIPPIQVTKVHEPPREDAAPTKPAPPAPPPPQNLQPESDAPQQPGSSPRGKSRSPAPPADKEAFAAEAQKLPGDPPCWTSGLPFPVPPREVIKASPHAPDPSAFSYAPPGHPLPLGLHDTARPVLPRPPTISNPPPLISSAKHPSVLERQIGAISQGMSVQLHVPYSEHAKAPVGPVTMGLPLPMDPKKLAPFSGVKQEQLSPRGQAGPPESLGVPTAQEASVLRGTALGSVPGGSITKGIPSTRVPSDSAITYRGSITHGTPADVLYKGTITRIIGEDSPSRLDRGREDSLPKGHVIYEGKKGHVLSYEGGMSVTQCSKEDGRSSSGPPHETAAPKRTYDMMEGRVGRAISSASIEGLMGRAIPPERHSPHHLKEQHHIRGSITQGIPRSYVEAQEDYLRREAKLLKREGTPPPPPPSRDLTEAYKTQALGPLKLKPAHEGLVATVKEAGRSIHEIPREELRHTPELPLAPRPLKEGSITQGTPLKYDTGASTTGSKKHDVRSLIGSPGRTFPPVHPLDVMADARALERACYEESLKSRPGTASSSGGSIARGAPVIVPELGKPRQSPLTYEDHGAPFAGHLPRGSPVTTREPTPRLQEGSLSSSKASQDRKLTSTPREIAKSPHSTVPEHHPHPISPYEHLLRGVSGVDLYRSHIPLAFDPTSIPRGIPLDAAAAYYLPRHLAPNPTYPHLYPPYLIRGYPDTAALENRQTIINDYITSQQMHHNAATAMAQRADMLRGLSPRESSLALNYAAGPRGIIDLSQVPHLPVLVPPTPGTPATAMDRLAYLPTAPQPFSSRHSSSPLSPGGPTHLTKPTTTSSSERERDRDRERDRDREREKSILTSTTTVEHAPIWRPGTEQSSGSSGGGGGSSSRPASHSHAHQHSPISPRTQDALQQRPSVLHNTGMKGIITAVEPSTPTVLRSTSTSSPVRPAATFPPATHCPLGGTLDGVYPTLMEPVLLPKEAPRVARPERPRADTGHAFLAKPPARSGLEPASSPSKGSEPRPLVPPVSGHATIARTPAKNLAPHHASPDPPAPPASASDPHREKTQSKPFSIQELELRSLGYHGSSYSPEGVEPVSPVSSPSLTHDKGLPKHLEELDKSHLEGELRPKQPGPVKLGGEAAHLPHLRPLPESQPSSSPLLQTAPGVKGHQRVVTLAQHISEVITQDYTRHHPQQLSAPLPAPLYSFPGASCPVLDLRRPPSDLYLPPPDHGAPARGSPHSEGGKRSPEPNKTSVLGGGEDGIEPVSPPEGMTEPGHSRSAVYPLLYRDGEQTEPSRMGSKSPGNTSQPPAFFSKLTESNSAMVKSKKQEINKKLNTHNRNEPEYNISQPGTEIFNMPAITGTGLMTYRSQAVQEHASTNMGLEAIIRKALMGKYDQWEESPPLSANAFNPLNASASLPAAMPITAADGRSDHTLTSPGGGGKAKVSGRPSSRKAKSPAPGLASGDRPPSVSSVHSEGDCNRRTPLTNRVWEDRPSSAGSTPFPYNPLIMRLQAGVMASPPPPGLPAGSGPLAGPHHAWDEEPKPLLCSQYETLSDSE
Sequence of Histone deacetylase 1 (Mus musculus) (O09106 whole entry): as the sequence (O09106 whole entry, looked up) above

SMILES	IC50 (Histone deacetylase 1)	IC50 [1]	IC50 (Histone deacetylase 2)	Activity (RAW264.7)	further results
CN(Cc1ccc(C(=O)Nc2ccccc2N)cc1)c1ccccc1	1000 nM	2800 nM	500 nM	–	–
CC(Nc1ccccc1)c1ccc(C(=O)Nc2ccccc2N)cc1 (stereo not drawn)	2300 nM	8500 nM	7000 nM	Non-Toxic	Activity [2]: Active; Ratio IC50 (Homo sapiens [3]): 3.7; Ratio IC50 (Homo sapiens [4]): 1.2; Activity [5]: Active; Activity [6]: Active; Activity [7]: Active
Nc1ccccc1NC(=O)c1ccc(CNC(=O)OCc2cccnc2)cc1 [ENTINOSTAT]	–	–	–	Non-Toxic	–
Nc1ccccc1NC(=O)c1ccc(CNc2ccccc2)cc1	1000 nM	600 nM	1400 nM	–	–
C[C@H](Nc1ccccc1)c1ccc(C(=O)Nc2ccccc2N)cc1	2400 nM	11000 nM	8300 nM	Non-Toxic	–
Nc1ccccc1NC(=O)c1ccc(C(=O)Nc2ccccc2)cc1	3000 nM	16000 nM	5400 nM	–	Ratio IC50 (Homo sapiens [3]): 5.3; Ratio IC50 (Homo sapiens [4]): 3
Nc1ccccc1NC(=O)CCCCCC(=O)c1ccccc1	1900 nM	1200 nM	3700 nM	–	–
C[C@@H](Nc1ccccc1)c1ccc(C(=O)Nc2ccccc2N)cc1	1300 nM	5000 nM	4200 nM	Non-Toxic	Activity [8]: Active; Activity [9]: Active; Activity [10]: Active; Activity [11]: Active; Activity [12]: Active
Nc1cc(F)ccc1NC(=O)/C=C/c1cnn(C/C=C/c2ccccc2)c1	–	–	–	Non-Toxic	Activity [13]: inactive; Activity [14]: inactive; Activity [15]: inactive; Activity [16]: inactive; Activity [17]: inactive
Nc1ccccc1NC(=O)CCCCNC(=O)c1ccccc1	–	–	–	Non-Toxic	–
Nc1ccccc1NC(=O)CCCCCNc1ccccc1	1200 nM	400 nM	1300 nM	–	–
